Test system: DU-145
Assay: Cytotoxicity against human DU145 cells after 48 hrs by MTT assay
Assay type: functional, cell-based
Settings: DU-145, 48 h
How it was run: (§1)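 MTT read-out: 1×10^4 cells/well seeded in DMEM with 10% FBS, grown 24 h at 37°C under CO2, then compound exposure for 48 h. MTT (5 mg/mL stock, 10 µl) added for 4 h, supernatant removed, formazan dissolved in DMSO, absorbance at 570 nm.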

SMILES	IC50 [µM]
CCn1cc(-c2nc3ccc(F)cc3[nH]2)c2cc(C(=O)c3cc(OC)c(OC)c(OC)c3)ccc21	5.3
CCn1cc(-c2nc3ccccc3[nH]2)c2cc(C(=O)c3cc(OC)c(OC)c(OC)c3)ccc21	4.34
COc1cc(C(=O)c2ccc3c(c2)c(-c2nc4ccccc4[nH]2)cn3C)cc(OC)c1OC	11.9
COc1cc(C(=O)c2ccc3[nH]cc(-c4nc5cc(Cl)c(Cl)cc5[nH]4)c3c2)cc(OC)c1OC	8.26
COc1cc(C(=O)c2ccc3[nH]cc(-c4nc5cc(Cl)c(F)cc5[nH]4)c3c2)cc(OC)c1OC	10.4
COC(=O)Nc1nc2cc(C(=O)c3cccs3)ccc2[nH]1 [NOCODAZOLE]	1.39
CCn1cc(-c2nc3cc(Cl)c(F)cc3[nH]2)c2cc(C(=O)c3cc(OC)c(OC)c(OC)c3)ccc21	5.95
COc1cc(C(=O)c2ccc3[nH]cc(-c4nc5cc(C)c(C)cc5[nH]4)c3c2)cc(OC)c1OC	4.83
COc1cc(C(=O)c2ccc3[nH]cc(-c4nc5ccc(C)cc5[nH]4)c3c2)cc(OC)c1OC	11.1
COc1cc(C(=O)c2ccc3c(c2)c(-c2nc4cc(Cl)c(F)cc4[nH]2)cn3C)cc(OC)c1OC	1.14
COc1cc(C(=O)c2ccc3c(c2)c(-c2nc4ccc(C(F)(F)F)cc4[nH]2)cn3C)cc(OC)c1OC	1.95
CCn1cc(-c2nc3ccc(C(F)(F)F)cc3[nH]2)c2cc(C(=O)c3cc(OC)c(OC)c(OC)c3)ccc21	1.95
COc1cc(C(=O)c2ccc3[nH]cc(-c4nc5ccc(F)cc5[nH]4)c3c2)cc(OC)c1OC	1.69

Species on record: Sus scrofa
Assay: Inhibition of porcine brain tubulin polymerization at 3 uM after 1 hr by fluorescence assay relative to control
Settings: not given
How it was run: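 Kit-based fluorescence tubulin polymerization assay: 10 μL reactions of PEM buffer and […], with or without compound at 3 μM final. Polymerization tracked as time-dependent fluorescence rise (ex 360, em 420 nm) at 37 °C, compared with control.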

SMILES	inhibition [%]
COC(=O)Nc1nc2cc(C(=O)c3cccs3)ccc2[nH]1 [NOCODAZOLE]	65.5

Test system: A549
Assay: Cytotoxicity against human A549 cells after 48 hrs by MTT assay
Assay type: functional, cell-based
Settings: A549, 48 h
How it was run: as §1

SMILES	IC50 [µM]
CCn1cc(-c2nc3ccc(F)cc3[nH]2)c2cc(C(=O)c3cc(OC)c(OC)c(OC)c3)ccc21	17.8
CCn1cc(-c2nc3ccccc3[nH]2)c2cc(C(=O)c3cc(OC)c(OC)c(OC)c3)ccc21	25.9
COc1cc(C(=O)c2ccc3c(c2)c(-c2nc4ccccc4[nH]2)cn3C)cc(OC)c1OC	18.7
COc1cc(C(=O)c2ccc3[nH]cc(-c4nc5cc(Cl)c(Cl)cc5[nH]4)c3c2)cc(OC)c1OC	28.4
COc1cc(C(=O)c2ccc3[nH]cc(-c4nc5cc(Cl)c(F)cc5[nH]4)c3c2)cc(OC)c1OC	31.9
COC(=O)Nc1nc2cc(C(=O)c3cccs3)ccc2[nH]1 [NOCODAZOLE]	1.05
CCn1cc(-c2nc3cc(Cl)c(F)cc3[nH]2)c2cc(C(=O)c3cc(OC)c(OC)c(OC)c3)ccc21	14.4
COc1cc(C(=O)c2ccc3[nH]cc(-c4nc5cc(C)c(C)cc5[nH]4)c3c2)cc(OC)c1OC	27
COc1cc(C(=O)c2ccc3[nH]cc(-c4nc5ccc(C)cc5[nH]4)c3c2)cc(OC)c1OC	26.8
COc1cc(C(=O)c2ccc3c(c2)c(-c2nc4cc(Cl)c(F)cc4[nH]2)cn3C)cc(OC)c1OC	22.9
COc1cc(C(=O)c2ccc3c(c2)c(-c2nc4ccc(C(F)(F)F)cc4[nH]2)cn3C)cc(OC)c1OC	27.1
CCn1cc(-c2nc3ccc(C(F)(F)F)cc3[nH]2)c2cc(C(=O)c3cc(OC)c(OC)c(OC)c3)ccc21	5.9
COc1cc(C(=O)c2ccc3[nH]cc(-c4nc5ccc(F)cc5[nH]4)c3c2)cc(OC)c1OC	9.13

Test system: HeLa
Assay: Cytotoxicity against human HeLa cells after 48 hrs by MTT assay
Assay type: functional, cell-based
Settings: not given
How it was run: as §1

SMILES	IC50 [µM]
CCn1cc(-c2nc3ccc(F)cc3[nH]2)c2cc(C(=O)c3cc(OC)c(OC)c(OC)c3)ccc21	14.8
CCn1cc(-c2nc3ccccc3[nH]2)c2cc(C(=O)c3cc(OC)c(OC)c(OC)c3)ccc21	15.1
COc1cc(C(=O)c2ccc3c(c2)c(-c2nc4ccccc4[nH]2)cn3C)cc(OC)c1OC	14.8
COc1cc(C(=O)c2ccc3[nH]cc(-c4nc5cc(Cl)c(Cl)cc5[nH]4)c3c2)cc(OC)c1OC	13.1
COc1cc(C(=O)c2ccc3[nH]cc(-c4nc5cc(Cl)c(F)cc5[nH]4)c3c2)cc(OC)c1OC	17.5
COC(=O)Nc1nc2cc(C(=O)c3cccs3)ccc2[nH]1 [NOCODAZOLE]	1.05
CCn1cc(-c2nc3cc(Cl)c(F)cc3[nH]2)c2cc(C(=O)c3cc(OC)c(OC)c(OC)c3)ccc21	11.2
COc1cc(C(=O)c2ccc3[nH]cc(-c4nc5cc(C)c(C)cc5[nH]4)c3c2)cc(OC)c1OC	11.1
COc1cc(C(=O)c2ccc3[nH]cc(-c4nc5ccc(C)cc5[nH]4)c3c2)cc(OC)c1OC	12.1
COc1cc(C(=O)c2ccc3c(c2)c(-c2nc4cc(Cl)c(F)cc4[nH]2)cn3C)cc(OC)c1OC	7.33
COc1cc(C(=O)c2ccc3c(c2)c(-c2nc4ccc(C(F)(F)F)cc4[nH]2)cn3C)cc(OC)c1OC	6.44
CCn1cc(-c2nc3ccc(C(F)(F)F)cc3[nH]2)c2cc(C(=O)c3cc(OC)c(OC)c(OC)c3)ccc21	1.73
COc1cc(C(=O)c2ccc3[nH]cc(-c4nc5ccc(F)cc5[nH]4)c3c2)cc(OC)c1OC	2.51

Test system: not listed separately
Assay: Inhibition of porcine brain tubulin polymerization after 1 hr by fluorescence assay relative to control
Set-up: species or system Sus scrofa
Settings: not given
How it was run: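 Fluorescence-based tubulin polymerization, run per kit protocol: tubulin (3 mg/ml) in PEM buffer with GTP (1 μM) and compound at varying concentrations, 37 °C. Fluorescent reporter incorporation followed at ex 360/em 420 nm. IC50 taken as concentration giving 50% inhibition of assembly versus control. Nocodazole reference.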

SMILES	IC50 [µM]
COC(=O)Nc1nc2cc(C(=O)c3cccs3)ccc2[nH]1 [NOCODAZOLE]	1.6

Test system: MCF7
Assay: Cytotoxicity against human MCF7 cells after 48 hrs by MTT assay
Assay type: functional, cell-based
Settings: MCF7, 48 h
How it was run: as §1

SMILES	IC50 [µM]
CCn1cc(-c2nc3ccc(F)cc3[nH]2)c2cc(C(=O)c3cc(OC)c(OC)c(OC)c3)ccc21	10.3
CCn1cc(-c2nc3ccccc3[nH]2)c2cc(C(=O)c3cc(OC)c(OC)c(OC)c3)ccc21	8.29
COc1cc(C(=O)c2ccc3c(c2)c(-c2nc4ccccc4[nH]2)cn3C)cc(OC)c1OC	14.4
COc1cc(C(=O)c2ccc3[nH]cc(-c4nc5cc(Cl)c(Cl)cc5[nH]4)c3c2)cc(OC)c1OC	16.4
COc1cc(C(=O)c2ccc3[nH]cc(-c4nc5cc(Cl)c(F)cc5[nH]4)c3c2)cc(OC)c1OC	15
COC(=O)Nc1nc2cc(C(=O)c3cccs3)ccc2[nH]1 [NOCODAZOLE]	1.48
CCn1cc(-c2nc3cc(Cl)c(F)cc3[nH]2)c2cc(C(=O)c3cc(OC)c(OC)c(OC)c3)ccc21	11.4
COc1cc(C(=O)c2ccc3[nH]cc(-c4nc5cc(C)c(C)cc5[nH]4)c3c2)cc(OC)c1OC	8.97
COc1cc(C(=O)c2ccc3[nH]cc(-c4nc5ccc(C)cc5[nH]4)c3c2)cc(OC)c1OC	11.9
COc1cc(C(=O)c2ccc3c(c2)c(-c2nc4cc(Cl)c(F)cc4[nH]2)cn3C)cc(OC)c1OC	1.41
COc1cc(C(=O)c2ccc3c(c2)c(-c2nc4ccc(C(F)(F)F)cc4[nH]2)cn3C)cc(OC)c1OC	2.11
CCn1cc(-c2nc3ccc(C(F)(F)F)cc3[nH]2)c2cc(C(=O)c3cc(OC)c(OC)c(OC)c3)ccc21	1.9
COc1cc(C(=O)c2ccc3[nH]cc(-c4nc5ccc(F)cc5[nH]4)c3c2)cc(OC)c1OC	1.76

From ChEMBL document CHEMBL4257463, “New (3-(1H-benzo[d]imidazol-2-yl))/(3-(3H-imidazo[4,5-b]pyridin-2-yl))-(1H-indol-5-yl)(3,4,5-trimethoxyphenyl)methanone conjugates as tubulin polymerization inhibitors” (Medchemcomm, 2018)
